Source: ChEMBL document CHEMBL1240314, “Small-molecule inhibitor of p53 binding to mitochondria protects mice from gamma radiation” (2006)
Calls of active or inactive are those of the source. The calls are words filed in the database; no cut-off is given here.

Assays:
[1] = biological target: Cellular tumor antigen p53 (Homo sapiens) (UniProt P04637); test: Inhibition of p53-mediated transactivation in human MCF7 cells in presence of 50 ug/ml of 5-fluorouracil after 24 hrs by beta-galactosidase reporter gene assay; format: cell-based
Method in brief: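 MCF7 cells carrying a lacZ reporter under a p53-responsive promoter, treated with 5-FU 50 µg ml–1 across a range of test-agent concentrations. β-galactosidase measured colorimetrically in cell extracts after 24 h drug incubation. Means ± s.d., n = 3.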

[2] = biological target: Cellular tumor antigen p53 (Homo sapiens) (UniProt P04637); test: Inhibition of p53-dependent transactivation of p21 in gamma-stimulated human ConA cells; format: cell-based
Method in brief: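 ConA cells given 10 µM test agent and 10 Gy gamma irradiation. Protein extracts taken 6 h post-irradiation and p21 detected by immunoblotting.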

[3] = biological target: Cellular tumor antigen p53 (Homo sapiens) (UniProt P04637); test: Inhibition of p53-mediated transactivation in human MCF7 cells in presence of 0.5 ug/ml of doxorubicin after 24 hrs by beta-galactosidase reporter gene assay; format: cell-based
Method in brief: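 MCF7 cells with a p53-responsive lacZ reporter treated with Dox 0.5 mg ml–1 (so in the source) plus a range of compound concentrations; β-galactosidase measured colorimetrically in cell extracts after 24 h; means ± s.d., n = 3.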

NCI-H1299 [4] = test: Antiapoptotic activity against staurosporine-induced cell death in human H1299 cells assessed as caspase 3 activity at 10 uM after 24 hrs; format: functional, cell-based
HeLa [5] = test: Antiapoptotic activity against staurosporine-induced cell death in human HeLa cells assessed as caspase 3 activity at 10 uM after 24 hrs; format: functional, cell-based
NCI-H1299 [6] = test: Antiapoptotic activity against staurosporine-induced cell death in human H1299 cells assessed as caspase 7 activity at 10 uM after 24 hrs; format: functional, cell-based
HeLa [7] = test: Antiapoptotic activity against staurosporine-induced cell death in human HeLa cells assessed as caspase 7 activity at 10 uM after 24 hrs; format: functional, cell-based

Sequence of Cellular tumor antigen p53 (Homo sapiens) (P04637 whole entry, looked up): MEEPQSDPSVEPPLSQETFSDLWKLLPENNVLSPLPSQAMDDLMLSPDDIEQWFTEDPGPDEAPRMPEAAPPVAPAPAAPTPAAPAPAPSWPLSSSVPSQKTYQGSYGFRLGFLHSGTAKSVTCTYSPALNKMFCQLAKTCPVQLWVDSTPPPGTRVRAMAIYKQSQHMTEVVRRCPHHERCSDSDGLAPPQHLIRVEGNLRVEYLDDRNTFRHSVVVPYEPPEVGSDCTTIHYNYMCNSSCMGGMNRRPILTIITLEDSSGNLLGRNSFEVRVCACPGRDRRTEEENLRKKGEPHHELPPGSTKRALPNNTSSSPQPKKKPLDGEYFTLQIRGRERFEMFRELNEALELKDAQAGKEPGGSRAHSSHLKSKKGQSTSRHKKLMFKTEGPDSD

## O=c1[nH]cc(F)c(=O)[nH]1
[1]
  inhibition: inactive

## Cc1ccc(C(=O)Cn2c3c(sc2=N)CCCC3)cc1
[2]
  inhibition: Active

## COc1cccc2c1C(=O)c1c(O)c3c(c(O)c1C2=O)C[C@@](O)(C(=O)CO)C[C@@H]3O[C@H]1C[C@H](N)[C@H](O)[C@H](C)O1
[3]
  inhibition: inactive

## CN[C@@H]1C[C@H]2O[C@@](C)([C@@H]1OC)n1c3ccccc3c3c4c(c5c6ccccc6n2c5c31)C(=O)NC4
NCI-H1299 [4]
  Activity: inactive
HeLa [5]
  Activity: inactive
NCI-H1299 [6]
  Activity: inactive
HeLa [7]
  Activity: inactive
